ChEMBL document CHEMBL1777742, “Synthesis, cytotoxic activities and cell cycle arrest profiles of naphtho[2,1-α]pyrrolo[3,4-c]carbazole-5,7(6H,12H)-dione glycosides” (Bioorg Med Chem Lett, 2011)
Calls of active or inactive are those of the source. No cut-off for these calls is given here.

test system: A549; test: Cytotoxicity against human A549 cells; assay type: functional, cell-based

First: O=C1NC(=O)c2c1c1c3ccccc3ccc1c1c2c2ccccc2n1[C@H]1C[C@H](O)[C@@H](CO)O1
Second: O=C1NC(=O)c2c1c1c3ccccc3ccc1c1c2c2ccccc2n1[C@@H]1O[C@H](CO)[C@@H](O)[C@H]1O
The IC50 of the first is 1.6-fold higher: 3.4 µM for the first, 2.1 µM for the second.

`O=C1NC(=O)c2c1c1c3ccccc3ccc1c1c2c2ccccc2n1[C@H]1OC[C@@H](O)[C@@H](O)[C@H]1O` and `C[C@@H]1O[C@@H](n2c3ccccc3c3c4c(c5c6ccccc6ccc5c32)C(=O)NC4=O)[C@H](O)[C@H](O)[C@H]1O` are within 1.5-fold of each other in IC50: 2 µM for the first, 2.8 µM for the second.

`O=C1NC(=O)c2c1c1c3ccccc3ccc1c1c2c2ccccc2n1[C@@H]1O[C@H](CO)[C@@H](O)[C@H](O)[C@H]1O` and `O=C1NC(=O)c2c1c1c3ccccc3ccc1c1[nH]c3ccccc3c21` are within 1.5-fold of each other in IC50: 2.8 µM for the first, 2.6 µM for the second.

test system: HCT-116; test: Cytotoxicity against human HCT116 cells; assay type: functional, cell-based

Compared with `O=C1NC(=O)c2c1c1c3ccccc3ccc1c1c2c2ccccc2n1[C@H]1C[C@H](O)[C@@H](CO)O1`, `O=C1NC(=O)c2c1c1c3ccccc3ccc1c1c2c2ccccc2n1[C@@H]1O[C@H](CO)[C@@H](O)[C@H]1O` is 2.3-fold lower in IC50: 8.7 µM for the first, 3.8 µM for the second.

Going from `O=C1NC(=O)c2c1c1c3ccccc3ccc1c1c2c2ccccc2n1[C@H]1OC[C@@H](O)[C@@H](O)[C@H]1O` to `C[C@@H]1O[C@@H](n2c3ccccc3c3c4c(c5c6ccccc6ccc5c32)C(=O)NC4=O)[C@H](O)[C@H](O)[C@H]1O`, the IC50 falls from 6 µM to 3.1 µM (1.9-fold). The second is the more potent here.

`O=C1NC(=O)c2c1c1c3ccccc3ccc1c1c2c2ccccc2n1[C@@H]1O[C@H](CO)[C@@H](O)[C@H](O)[C@H]1O` and `O=C1NC(=O)c2c1c1c3ccccc3ccc1c1[nH]c3ccccc3c21` are within 1.5-fold of each other in IC50: 5.1 µM for the first, 5.7 µM for the second.

test system: PC-3; test: Cytotoxicity against human PC3 cells; assay type: functional, cell-based

`O=C1NC(=O)c2c1c1c3ccccc3ccc1c1c2c2ccccc2n1[C@H]1C[C@H](O)[C@@H](CO)O1` and `O=C1NC(=O)c2c1c1c3ccccc3ccc1c1c2c2ccccc2n1[C@@H]1O[C@H](CO)[C@@H](O)[C@H]1O` are within 1.5-fold of each other in IC50: 2.6 µM for the first, 2.4 µM for the second.

`O=C1NC(=O)c2c1c1c3ccccc3ccc1c1c2c2ccccc2n1[C@H]1OC[C@@H](O)[C@@H](O)[C@H]1O` and `C[C@@H]1O[C@@H](n2c3ccccc3c3c4c(c5c6ccccc6ccc5c32)C(=O)NC4=O)[C@H](O)[C@H](O)[C@H]1O` are within 1.5-fold of each other in IC50: 2.1 µM for the first, 2.7 µM for the second.

Going from `O=C1NC(=O)c2c1c1c3ccccc3ccc1c1c2c2ccccc2n1[C@@H]1O[C@H](CO)[C@@H](O)[C@H](O)[C@H]1O` to `O=C1NC(=O)c2c1c1c3ccccc3ccc1c1[nH]c3ccccc3c21`, the IC50 rises from 2.3 µM to 5.9 µM (2.6-fold).

test system: MCF7; test: Cell cycle arrest in human MCF7 cells assessed as accumulation of cells at G1 phase at 10 uM after 24 hrs by FACS analysis; assay type: functional, cell-based
Summary of the method: (§1)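 MCF-7 breast cells were exposed to each compound at 10 μM for 24 h. Cell-cycle distribution was then analysed by FACS, reading the percentage of cells in G1 and S phases.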

With `O=C1NC(=O)c2c1c1c3ccccc3ccc1c1c2c2ccccc2n1[C@H]1C[C@H](O)[C@@H](CO)O1` the Activity was “inactive”.
For `O=C1NC(=O)c2c1c1c3ccccc3ccc1c1c2c2ccccc2n1[C@@H]1O[C@H](CO)[C@@H](O)[C@H]1O`, the Activity was “inactive”.
With `O=C1NC(=O)c2c1c1c3ccccc3ccc1c1c2c2ccccc2n1[C@H]1OC[C@@H](O)[C@@H](O)[C@H]1O` the Activity was “inactive”.
`C[C@@H]1O[C@@H](n2c3ccccc3c3c4c(c5c6ccccc6ccc5c32)C(=O)NC4=O)[C@H](O)[C@H](O)[C@H]1O` was tested, and the Activity was “inactive”.
For `O=C1NC(=O)c2c1c1c3ccccc3ccc1c1c2c2ccccc2n1[C@@H]1O[C@H](CO)[C@@H](O)[C@H](O)[C@H]1O`, the Activity was “inactive”.
For `O=C1NC(=O)c2c1c1c3ccccc3ccc1c1[nH]c3ccccc3c21`, the Activity was “Active”.

test system: MCF7; test: Cytotoxicity against human MCF7 cells; assay type: functional, cell-based

`O=C1NC(=O)c2c1c1c3ccccc3ccc1c1c2c2ccccc2n1[C@H]1C[C@H](O)[C@@H](CO)O1` and `O=C1NC(=O)c2c1c1c3ccccc3ccc1c1c2c2ccccc2n1[C@@H]1O[C@H](CO)[C@@H](O)[C@H]1O` are within 1.5-fold of each other in IC50: 7.3 µM for the first, 5.3 µM for the second.

`O=C1NC(=O)c2c1c1c3ccccc3ccc1c1c2c2ccccc2n1[C@H]1OC[C@@H](O)[C@@H](O)[C@H]1O` and `C[C@@H]1O[C@@H](n2c3ccccc3c3c4c(c5c6ccccc6ccc5c32)C(=O)NC4=O)[C@H](O)[C@H](O)[C@H]1O` are within 1.5-fold of each other in IC50: 4.8 µM for the first, 4.5 µM for the second.

`O=C1NC(=O)c2c1c1c3ccccc3ccc1c1c2c2ccccc2n1[C@@H]1O[C@H](CO)[C@@H](O)[C@H](O)[C@H]1O` and `O=C1NC(=O)c2c1c1c3ccccc3ccc1c1[nH]c3ccccc3c21` are within 1.5-fold of each other in IC50: 6.1 µM for the first, 8.3 µM for the second.

test system: BXPC-3; test: Cell cycle arrest in human BxPC3 cells assessed as accumulation of cells at G2/M phase at 10 uM after 24 hrs by FACS analysis; assay type: functional, cell-based
Summary of the method: (§2)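 Cells were treated with a single 10 μM concentration and analysed by FACS for cell-cycle distribution. The read-out was the percentage of cells in the G1, S and G2/M phases. A 24 h exposure is stated for MCF-7; no duration is given for BxPC3.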

In the case of `O=C1NC(=O)c2c1c1c3ccccc3ccc1c1[nH]c3ccccc3c21`, the Activity is reported as “Active”.

test system: MCF7; test: Cell cycle arrest in human MCF7 cells assessed as decrease of cells at S phase at 10 uM after 24 hrs by FACS analysis; assay type: functional, cell-based; summary of the method: as §2

`O=C1NC(=O)c2c1c1c3ccccc3ccc1c1[nH]c3ccccc3c21` was tested, and the Activity was “Active”.

test system: BXPC-3; test: Cytotoxicity against human BxPC3 cells; assay type: functional, cell-based

`O=C1NC(=O)c2c1c1c3ccccc3ccc1c1c2c2ccccc2n1[C@H]1C[C@H](O)[C@@H](CO)O1` and `O=C1NC(=O)c2c1c1c3ccccc3ccc1c1c2c2ccccc2n1[C@@H]1O[C@H](CO)[C@@H](O)[C@H]1O` are within 1.5-fold of each other in IC50: 7.4 µM for the first, 5.3 µM for the second.

`O=C1NC(=O)c2c1c1c3ccccc3ccc1c1c2c2ccccc2n1[C@H]1OC[C@@H](O)[C@@H](O)[C@H]1O` and `C[C@@H]1O[C@@H](n2c3ccccc3c3c4c(c5c6ccccc6ccc5c32)C(=O)NC4=O)[C@H](O)[C@H](O)[C@H]1O` are within 1.5-fold of each other in IC50: 6.6 µM for the first, 7.3 µM for the second.

Going from `O=C1NC(=O)c2c1c1c3ccccc3ccc1c1c2c2ccccc2n1[C@@H]1O[C@H](CO)[C@@H](O)[C@H](O)[C@H]1O` to `O=C1NC(=O)c2c1c1c3ccccc3ccc1c1[nH]c3ccccc3c21`, the IC50 rises from 5.4 µM to 8.3 µM (1.5-fold).

test system: MDA-MB-468; test: Cytotoxicity against human MDA-MB-468 cells; assay type: functional, cell-based

Going from `O=C1NC(=O)c2c1c1c3ccccc3ccc1c1c2c2ccccc2n1[C@H]1C[C@H](O)[C@@H](CO)O1` to `O=C1NC(=O)c2c1c1c3ccccc3ccc1c1c2c2ccccc2n1[C@@H]1O[C@H](CO)[C@@H](O)[C@H]1O`, the IC50 falls from 9.1 µM to 4.4 µM (2.1-fold). The second is the more potent here.

`O=C1NC(=O)c2c1c1c3ccccc3ccc1c1c2c2ccccc2n1[C@H]1OC[C@@H](O)[C@@H](O)[C@H]1O` and `C[C@@H]1O[C@@H](n2c3ccccc3c3c4c(c5c6ccccc6ccc5c32)C(=O)NC4=O)[C@H](O)[C@H](O)[C@H]1O` are within 1.5-fold of each other in IC50: 3.4 µM for the first, 5 µM for the second.

Going from `O=C1NC(=O)c2c1c1c3ccccc3ccc1c1c2c2ccccc2n1[C@@H]1O[C@H](CO)[C@@H](O)[C@H](O)[C@H]1O` to `O=C1NC(=O)c2c1c1c3ccccc3ccc1c1[nH]c3ccccc3c21`, the IC50 rises from 6.1 µM to greater than 10 µM.

test system: BXPC-3; test: Cell cycle arrest in human BxPC3 cells assessed as accumulation of cells at S phase at 10 uM after 24 hrs by FACS analysis; assay type: functional, cell-based
Summary of the method: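 BxPC3 cells were treated with each compound at 10 μM. The cell-cycle profile was determined by FACS as the percentage of cells in each phase, including S and G2/M.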

For `O=C1NC(=O)c2c1c1c3ccccc3ccc1c1c2c2ccccc2n1[C@H]1C[C@H](O)[C@@H](CO)O1`, the Activity was “Active”.
In the case of `O=C1NC(=O)c2c1c1c3ccccc3ccc1c1c2c2ccccc2n1[C@@H]1O[C@H](CO)[C@@H](O)[C@H]1O`, the Activity is reported as “Active”.
For `O=C1NC(=O)c2c1c1c3ccccc3ccc1c1c2c2ccccc2n1[C@@H]1O[C@H](CO)[C@@H](O)[C@H](O)[C@H]1O`, the Activity was “Active”.

test system: MDA-MB-435; test: Cytotoxicity against human MDA-MB-435 cells; assay type: functional, cell-based

`O=C1NC(=O)c2c1c1c3ccccc3ccc1c1c2c2ccccc2n1[C@H]1C[C@H](O)[C@@H](CO)O1` and `O=C1NC(=O)c2c1c1c3ccccc3ccc1c1c2c2ccccc2n1[C@@H]1O[C@H](CO)[C@@H](O)[C@H]1O` are within 1.5-fold of each other in IC50: 4.1 µM for the first, 3.2 µM for the second.

`O=C1NC(=O)c2c1c1c3ccccc3ccc1c1c2c2ccccc2n1[C@H]1OC[C@@H](O)[C@@H](O)[C@H]1O` and `C[C@@H]1O[C@@H](n2c3ccccc3c3c4c(c5c6ccccc6ccc5c32)C(=O)NC4=O)[C@H](O)[C@H](O)[C@H]1O` are within 1.5-fold of each other in IC50: 3.3 µM for the first, 3.6 µM for the second.

Going from `O=C1NC(=O)c2c1c1c3ccccc3ccc1c1c2c2ccccc2n1[C@@H]1O[C@H](CO)[C@@H](O)[C@H](O)[C@H]1O` to `O=C1NC(=O)c2c1c1c3ccccc3ccc1c1[nH]c3ccccc3c21`, the IC50 rises from 3.5 µM to 5.7 µM (1.6-fold). The first is the more potent here.

test system: MCF7; test: Cell cycle arrest in human MCF7 cells assessed as accumulation of cells at S phase at 10 uM after 24 hrs by FACS analysis; assay type: functional, cell-based; summary of the method: as §1

With `O=C1NC(=O)c2c1c1c3ccccc3ccc1c1c2c2ccccc2n1[C@H]1C[C@H](O)[C@@H](CO)O1` the Activity was “Active”.
With `O=C1NC(=O)c2c1c1c3ccccc3ccc1c1c2c2ccccc2n1[C@@H]1O[C@H](CO)[C@@H](O)[C@H]1O` the Activity was “Active”.
`O=C1NC(=O)c2c1c1c3ccccc3ccc1c1c2c2ccccc2n1[C@H]1OC[C@@H](O)[C@@H](O)[C@H]1O` was tested, and the Activity was “Active”.
In the case of `C[C@@H]1O[C@@H](n2c3ccccc3c3c4c(c5c6ccccc6ccc5c32)C(=O)NC4=O)[C@H](O)[C@H](O)[C@H]1O`, the Activity is reported as “Active”.
`O=C1NC(=O)c2c1c1c3ccccc3ccc1c1c2c2ccccc2n1[C@@H]1O[C@H](CO)[C@@H](O)[C@H](O)[C@H]1O` was tested, and the Activity was “Active”.

test system: MDA-MB-231; test: Cytotoxicity against human MDA-MB-231 cells; assay type: functional, cell-based

`O=C1NC(=O)c2c1c1c3ccccc3ccc1c1c2c2ccccc2n1[C@H]1C[C@H](O)[C@@H](CO)O1` and `O=C1NC(=O)c2c1c1c3ccccc3ccc1c1c2c2ccccc2n1[C@@H]1O[C@H](CO)[C@@H](O)[C@H]1O` are within 1.5-fold of each other in IC50: 3.3 µM for the first, 2.4 µM for the second.

`O=C1NC(=O)c2c1c1c3ccccc3ccc1c1c2c2ccccc2n1[C@H]1OC[C@@H](O)[C@@H](O)[C@H]1O` and `C[C@@H]1O[C@@H](n2c3ccccc3c3c4c(c5c6ccccc6ccc5c32)C(=O)NC4=O)[C@H](O)[C@H](O)[C@H]1O` are within 1.5-fold of each other in IC50: 3.3 µM for the first, 4.7 µM for the second.

First: O=C1NC(=O)c2c1c1c3ccccc3ccc1c1c2c2ccccc2n1[C@@H]1O[C@H](CO)[C@@H](O)[C@H](O)[C@H]1O
Second: O=C1NC(=O)c2c1c1c3ccccc3ccc1c1[nH]c3ccccc3c21
The IC50 of the first is 3-fold lower: 2.7 µM for the first, 8.1 µM for the second.
